In ChEMBL document CHEMBL1255284, “Aspergillus section Fumigati: antifungal susceptibility patterns and sequence-based identification” (2008):
Values after ≈ are worked out from the molar mass of the structure shown.

How the values were obtained:
[1] = test system: Aspergillus lentulus; assay: Antimicrobial activity against Aspergillus lentulus isolate CNM-CM-1290 obtained from sputum of patient after 48 hrs by broth microdilution method; format: functional; settings: isolate CNM-CM-1290, 48 h
Outline: (§1)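 CLSI M38-A broth microdilution with modifications: RPMI 1640 with L-glutamine, 2% glucose, buffered to pH 7 with 0.165 M MOPS. Inoculum of 1 × 10^5 to 5 × 10^5 CFU/ml from 3- to 5-day-old cultures. Incubated 35°C, 48 h, humid. Visual reading with a mirror. MIC is complete growth inhibition; echinocandin MEC is hyphal morphological alteration. Azoles 8 to 0.015 μg/ml; others 16 to 0.03 μg/ml.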

[2] = test system: Aspergillus lentulus; assay: Antimicrobial activity against Aspergillus lentulus isolate CNM-CM-3537 obtained from sputum of patient after 48 hrs by broth microdilution method; format: functional; settings: isolate CNM-CM-3537, 48 h; outline: as §1
[3] = test system: Aspergillus viridinutans; assay: Antimicrobial activity against Aspergillus viridinutans isolate CNM-CM-3147 obtained from oropharyngeal exudate of patient after 48 hrs by broth microdilution method; format: functional; settings: isolate CNM-CM-3147, 48 h; outline: as §1
[4] = test system: Aspergillus fumigatiaffinis; assay: Antimicrobial activity against Aspergillus fumigatiaffinis isolate CNM-CM-3227 obtained from bronchoalveolar lavage fluid of patient after 48 hrs by broth microdilution method; settings: isolate CNM-CM-3227, Lung
[5] = test system: Aspergillus lentulus; assay: Antimicrobial activity against Aspergillus lentulus isolate CNM-CM-4428 obtained from skin of patient after 48 hrs by broth microdilution method; format: functional; settings: isolate CNM-CM-4428, 48 h; outline: as §1
[6] = test system: Aspergillus lentulus; assay: Antimicrobial activity against Aspergillus lentulus isolate CNM-CM-3599 obtained from sputum of patient after 48 hrs by broth microdilution method; format: functional; settings: isolate CNM-CM-3599, 48 h; outline: as §1
[7] = test system: Aspergillus lentulus; assay: Antimicrobial activity against Aspergillus lentulus isolate CNM-CM-3583 obtained from sputum of patient after 48 hrs by broth microdilution method; format: functional; settings: isolate CNM-CM-3583, 48 h; outline: as §1
[8] = test system: Aspergillus lentulus; assay: Antimicrobial activity against Aspergillus lentulus isolate CNM-CM-3364 obtained from bronchoalveolar lavage fluid of patient after 48 hrs by broth microdilution method; format: functional; settings: isolate CNM-CM-3364, Lung; outline: as §1
[9] = test system: Neosartorya pseudofischeri; assay: Antimicrobial activity against Neosartorya pseudofischeri isolate CNM-CM-4060 obtained from sputum of patient after 48 hrs by broth microdilution method; format: functional; settings: Aspergillus thermomutatus
Outline: (§2)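 CLSI M38-A broth microdilution with modifications: RPMI 1640 with L-glutamine, MOPS-buffered to pH 7, plus 2% glucose. Inoculum 1 × 10^5 to 5 × 10^5 CFU/ml from 3–5-day cultures. Incubated at 35°C for 48 h, humid. Read visually with a mirror. MIC = complete growth inhibition; echinocandin MEC = altered hyphal morphology. QC strain A. fumigatus ATCC 2004305.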

[10] = test system: Neosartorya pseudofischeri; assay: Antimicrobial activity against Neosartorya pseudofischeri isolate CNM-CM-3914 obtained from nail of patient after 48 hrs by broth microdilution method; format: functional; settings: Aspergillus thermomutatus, isolate CNM-CM-3914, 48 h; outline: as §2
[11] = test system: Neosartorya hiratsukae; assay: Antimicrobial activity against Neosartorya hiratsukae isolate CNM-CM-4328 obtained from cornea of patient after 48 hrs by broth microdilution method; format: functional; settings: Aspergillus hiratsukae, isolate CNM-CM-4328, Cornea; outline: as §1
[12] = test system: Neosartorya pseudofischeri; assay: Antimicrobial activity against Neosartorya pseudofischeri isolate CNM-CM-2270 obtained from sputum of patient after 48 hrs by broth microdilution method; format: functional; settings: Aspergillus thermomutatus, isolate CNM-CM-2270, 48 h; outline: as §2
[13] = test system: Aspergillus lentulus; assay: Antimicrobial activity against Aspergillus lentulus isolate CNM-CM-3134 obtained from sputum of patient after 48 hrs by broth microdilution method; format: functional; settings: isolate CNM-CM-3134, 48 h; outline: as §1
[14] = test system: Neosartorya hiratsukae; assay: Antimicrobial activity against Neosartorya hiratsukae isolate CNM-CM-3740 obtained from oropharyngeal exudate of patient after 48 hrs by broth microdilution method; format: functional; settings: Aspergillus hiratsukae, isolate CNM-CM-3740, 48 h; outline: as §1
[15] = test system: Neosartorya hiratsukae; assay: Antimicrobial activity against Neosartorya hiratsukae isolate CNM-CM-3303 obtained from skin of patient after 48 hrs by broth microdilution method; format: functional; settings: Aspergillus hiratsukae, isolate CNM-CM-3303, 48 h; outline: as §1
[16] = test system: Aspergillus lentulus; assay: Antimicrobial activity against Aspergillus lentulus isolate CNM-CM-4420 obtained from nail of patient after 48 hrs by broth microdilution method; format: functional; settings: isolate CNM-CM-4420, 48 h; outline: as §1
[17] = test system: Aspergillus lentulus; assay: Antimicrobial activity against Aspergillus lentulus isolate CNM-CM-4370 obtained from sputum of patient after 48 hrs by broth microdilution method; format: functional; settings: isolate CNM-CM-4370, 48 h; outline: as §1
[18] = test system: Aspergillus lentulus; assay: Antimicrobial activity against Aspergillus lentulus isolate CNM-CM-4330 obtained from sputum of patient after 48 hrs by broth microdilution method; format: functional; settings: isolate CNM-CM-4330, 48 h; outline: as §1
[19] = test system: Neosartorya hiratsukae; assay: Antimicrobial activity against Neosartorya hiratsukae isolate CNM-CM-3764 obtained from oropharyngeal exudate of patient after 48 hrs by broth microdilution method; format: functional; settings: Aspergillus hiratsukae, isolate CNM-CM-3764, 48 h; outline: as §1
[20] = test system: Aspergillus lentulus; assay: Antimicrobial activity against Aspergillus lentulus isolate CNM-CM-4415 obtained from sputum of patient after 48 hrs by broth microdilution method; format: functional; settings: isolate CNM-CM-4415, 48 h; outline: as §1
[21] = test system: Aspergillus lentulus; assay: Antimicrobial activity against Aspergillus lentulus isolate CNM-CM-3538 obtained from sputum of patient after 48 hrs by broth microdilution method; format: functional; settings: isolate CNM-CM-3538, 48 h; outline: as §1
[22] = test system: Aspergillus fumisynnematus; assay: Antimicrobial activity against Aspergillus fumisynnematus isolate CNM-CM-4063 obtained from bronchoalveolar aspirate of patient after 48 hrs by broth microdilution method; format: functional; settings: isolate CNM-CM-4063, Lung; outline: as §1
[23] = test system: Aspergillus viridinutans; assay: Antimicrobial activity against Aspergillus viridinutans isolate CNM-CM-4518 obtained from nail of patient after 48 hrs by broth microdilution method; format: functional; settings: isolate CNM-CM-4518, 48 h; outline: as §1
[24] = test system: Aspergillus lentulus; assay: Antimicrobial activity against Aspergillus lentulus isolate CNM-CM-4387 obtained from sputum of patient after 48 hrs by broth microdilution method; format: functional; settings: isolate CNM-CM-4387, 48 h; outline: as §1
[25] = test system: Neosartorya pseudofischeri; assay: Antimicrobial activity against Neosartorya pseudofischeri isolate CNM-CM-3769 obtained from sputum of patient after 48 hrs by broth microdilution method; format: functional; settings: Aspergillus thermomutatus; outline: as §2
[26] = test system: Aspergillus fumigatiaffinis; assay: Antimicrobial activity against Aspergillus fumigatiaffinis isolate CNM-CM-2280 obtained from sputum of patient after 48 hrs by broth microdilution method; settings: isolate CNM-CM-2280, 48 h
[27] = test system: Aspergillus lentulus; assay: Antimicrobial activity against Aspergillus lentulus isolate CNM-CM-4426 obtained from sputum of patient after 48 hrs by broth microdilution method; format: functional; settings: isolate CNM-CM-4426, 48 h; outline: as §1
[28] = test system: Neosartorya hiratsukae; assay: Antimicrobial activity against Neosartorya hiratsukae isolate CNM-CM-3305 obtained from skin of patient after 48 hrs by broth microdilution method; format: functional; settings: Aspergillus hiratsukae, isolate CNM-CM-3305, 48 h; outline: as §1
[29] = test system: Aspergillus fumigatus; assay: Antimicrobial activity against Aspergillus fumigatus ATCC 2004305 after 48 hrs by broth microdilution method; format: functional; settings: ATCC 2004305, 48 h

Structure (SMILES): C[C@@H](c1ncncc1F)[C@](O)(Cn1cncn1)c1ccc(F)cc1F [VORICONAZOLE]
- MIC [1]: 4.5 µg/mL (≈ 12.9 µM)
- MIC [2]: 3.5 µg/mL (≈ 10 µM)
- MIC [3]: 4 µg/mL (≈ 11.5 µM)
- MIC [4]: 5.6 µg/mL (≈ 16 µM)
- MIC [5]: 5 µg/mL (≈ 14.3 µM)
- MIC [6]: 4 µg/mL (≈ 11.5 µM)
- MIC [7]: 3.5 µg/mL (≈ 10 µM)
- MIC [8]: 5.6 µg/mL (≈ 16 µM)
- MIC [9]: 3.33 µg/mL (≈ 9.53 µM)
- MIC [10]: 6.66 µg/mL (≈ 19.1 µM)
- MIC [11]: 1.25 µg/mL (≈ 3.58 µM)
- MIC [12]: 3 µg/mL (≈ 8.59 µM)
- MIC [13]: 6 µg/mL (≈ 17.2 µM)
- MIC [14]: 1 µg/mL (≈ 2.86 µM)
- MIC [15]: 0.5 µg/mL (≈ 1.43 µM)
- MIC [16]: 5.33 µg/mL (≈ 15.3 µM)
- MIC [17]: 5.33 µg/mL (≈ 15.3 µM)
- MIC [18]: 3 µg/mL (≈ 8.59 µM)
- MIC [19]: 1.66 µg/mL (≈ 4.75 µM)
- MIC [20]: 5.33 µg/mL (≈ 15.3 µM)
- MIC [21]: 7.5 µg/mL (≈ 21.5 µM)
- MIC [22]: 0.83 µg/mL (≈ 2.38 µM)
- MIC [23]: 4 µg/mL (≈ 11.5 µM)
- MIC [24]: 4 µg/mL (≈ 11.5 µM)
- MIC [25]: 3.33 µg/mL (≈ 9.53 µM)
- MIC [26]: 6.66 µg/mL (≈ 19.1 µM)
- MIC [27]: 5.33 µg/mL (≈ 15.3 µM)
- MIC [28]: 0.375 µg/mL (≈ 1.07 µM)
- MIC [29]: 0.25 µg/mL (≈ 0.716 µM)

Structure (SMILES): CC[C@H](C)C[C@H](C)CCCCCCCCC(=O)N[C@H]1C[C@@H](O)[C@@H](NCCN)NC(=O)[C@@H]2[C@@H](O)CCN2C(=O)[C@H]([C@H](O)CCN)NC(=O)[C@H]([C@H](O)[C@@H](O)c2ccc(O)cc2)NC(=O)[C@@H]2C[C@@H](O)CN2C(=O)[C@H]([C@@H](C)O)NC1=O [CASPOFUNGIN]
- minimal effective concentration ([1]; read-out: MEC): 0.28 µg/mL
- minimal effective concentration ([2]; read-out: MEC): 0.42 µg/mL
- minimal effective concentration ([3]; read-out: MEC): 0.67 µg/mL
- minimal effective concentration ([4]; read-out: MEC): 0.16 µg/mL
- minimal effective concentration ([5]; read-out: MEC): 0.29 µg/mL
- minimal effective concentration ([6]; read-out: MEC): 0.26 µg/mL
- minimal effective concentration ([7]; read-out: MEC): 1 µg/mL
- minimal effective concentration ([8]; read-out: MEC): 0.18 µg/mL
- minimal effective concentration ([9]; read-out: MEC): 0.62 µg/mL
- minimal effective concentration ([10]; read-out: MEC): 1 µg/mL
- minimal effective concentration ([11]; read-out: MEC): 0.03 µg/mL
- minimal effective concentration ([12]; read-out: MEC): 0.51 µg/mL
- minimal effective concentration ([13]; read-out: MEC): 0.38 µg/mL
- minimal effective concentration ([14]; read-out: MEC): 0.66 µg/mL
- minimal effective concentration ([15]; read-out: MEC): 0.34 µg/mL
- minimal effective concentration ([16]; read-out: MEC): 0.33 µg/mL
- minimal effective concentration ([17]; read-out: MEC): 0.91 µg/mL
- minimal effective concentration ([18]; read-out: MEC): 1.2 µg/mL
- minimal effective concentration ([19]; read-out: MEC): 0.26 µg/mL
- minimal effective concentration ([20]; read-out: MEC): 0.25 µg/mL
- minimal effective concentration ([21]; read-out: MEC): 0.11 µg/mL
- minimal effective concentration ([22]; read-out: MEC): 0.5 µg/mL
- minimal effective concentration ([23]; read-out: MEC): 1 µg/mL
- minimal effective concentration ([24]; read-out: MEC): 0.25 µg/mL
- minimal effective concentration ([25]; read-out: MEC): 0.12 µg/mL
- minimal effective concentration ([26]; read-out: MEC): 1.3 µg/mL
- minimal effective concentration ([27]; read-out: MEC): 0.22 µg/mL
- minimal effective concentration ([28]; read-out: MEC): 0.03 µg/mL
- minimal effective concentration ([29]; read-out: MEC): 0.12 µg/mL
